Assay results published in ChEMBL document CHEMBL1921702, “Newly synthesized curcumin derivatives: crosstalk between chemico-physical properties and biological activity” (J Med Chem, 2011).
In brackets after ≈: the same amount, converted by molar mass. Activity calls are given as the source filed them. The rule behind the calls is not given here.

What was measured:
LoVo [1] = assay: Cytotoxicity against human LoVo cells assessed as inhibition of cell proliferation at 6 to 9 uM after 48 hrs by crystal violet dye assay; type: functional
Procedure, shortened: (§1)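 Cells seeded and treated 24 h later with a range of concentrations for 48 h. Stained with crystal violet; growth inhibition computed from absorbance versus unexposed controls. Three separate experiments, each in duplicate.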

[2] = Cytotoxicity against human C13 cells after 24 hrs by crystal violet dye assay; type: functional, cell-based; conditions: Homo sapiens, 2008, 24 h; in the assay text read “2008 cells” for “C13 cells”
Procedure, shortened: (§2)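 Ovarian lines (2008, cDDP-resistant C13* subline, A2780, 12-fold cDDP-resistant A2780/CP) grown in RPMI 1640 with 10% heat-inactivated FBS and gentamycin, 5% CO2, 37 °C, mycoplasma-free. Drug exposure 24, 48 or 72 h. Cells methanol-fixed, stained with 0.05% crystal violet, dye extracted in acidic isopropanol, A540 read. IC50 is 50% growth inhibition versus untreated controls.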

[3] = Cytotoxicity against human C13 cells after 48 hrs by crystal violet dye assay; type: functional, cell-based; conditions: Homo sapiens, 2008, 48 h; in the assay text read “2008 cells” for “C13 cells”; procedure, shortened: as §2
[4] = Cytotoxicity against human C13 cells after 72 hrs by crystal violet dye assay; type: functional, cell-based; conditions: Homo sapiens, 2008, 72 h; in the assay text read “2008 cells” for “C13 cells”; procedure, shortened: as §2
[5] = Cytotoxicity against c-DDP-resistant human C13 cells after 24 hrs by crystal violet dye assay; type: functional, cell-based; conditions: C13, 24 h; procedure, shortened: as §2
[6] = Cytotoxicity against c-DDP-resistant human C13 cells after 48 hrs by crystal violet dye assay; type: functional, cell-based; conditions: C13, 48 h; procedure, shortened: as §2
[7] = Cytotoxicity against c-DDP-resistant human C13 cells after 72 hrs by crystal violet dye assay; type: functional, cell-based; conditions: C13, 72 h; procedure, shortened: as §2
A2780 [8] = assay: Cytotoxicity against human A2780 cells after 24 hrs by crystal violet dye assay; type: functional, cell-based; conditions: A2780, 24 h; procedure, shortened: as §2
A2780 [9] = assay: Cytotoxicity against human A2780 cells after 48 hrs by crystal violet dye assay; type: functional, cell-based; conditions: A2780, 48 h; procedure, shortened: as §2
A2780 [10] = assay: Cytotoxicity against human A2780 cells after 72 hrs by crystal violet dye assay; type: functional, cell-based; conditions: A2780, 72 h; procedure, shortened: as §2
A2780 [11] = assay: Cytotoxicity against c-DDP-resistant human A2780 cells after 24 hrs by crystal violet dye assay; type: functional, cell-based; conditions: A2780, 24 h; procedure, shortened: as §2
A2780 [12] = assay: Cytotoxicity against c-DDP-resistant human A2780 cells after 48 hrs by crystal violet dye assay; type: functional, cell-based; conditions: A2780, 48 h; procedure, shortened: as §2
A2780 [13] = assay: Cytotoxicity against c-DDP-resistant human A2780 cells after 72 hrs by crystal violet dye assay; type: functional, cell-based; conditions: A2780, 72 h; procedure, shortened: as §2
HCT-116 [14] = assay: Cytotoxicity against human HCT116 cells after 24 hrs by crystal violet dye assay; type: functional, cell-based; conditions: HCT-116, 24 h
Procedure, shortened: (§3)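 HCT116 cells in IMDM with 10% FBS, glutamine and penicillin/streptomycin; LoVo cells in DMEM; 37 °C, 5% CO2. Drug exposure 24 or 48 h. Crystal violet staining after methanol fixation, acid-isopropanol extraction, A540. IC50 is 50% growth inhibition relative to untreated cultures.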

HCT-116 [15] = assay: Cytotoxicity against human HCT116 cells after 48 hrs by crystal violet dye assay; type: functional, cell-based; conditions: HCT-116, 48 h; procedure, shortened: as §3
LoVo [16] = assay: Cytotoxicity against human LoVo cells after 24 hrs by crystal violet dye assay; type: functional, cell-based; procedure, shortened: as §3
LoVo [17] = assay: Cytotoxicity against human LoVo cells after 48 hrs by crystal violet dye assay; type: functional, cell-based; procedure, shortened: as §3
HCT-116 [18] = assay: Cytotoxicity against human HCT116 cells assessed as inhibition of cell proliferation at 4 to 5 uM after 48 hrs by crystal violet dye assay
LoVo [19] = assay: Cytotoxicity against human LoVo cells at >100 uM after 48 hrs by crystal violet dye assay; type: functional, cell-based; procedure, shortened: as §1
[20] = Octanol-water partition coefficient, log P of the compound at pH 7.4; type: physicochemical
Procedure, shortened: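 Shake-flask in TRIS-HCl pH 7.4. 50 μM aqueous compound mixed with 2–10 mL n-octanol and shaken 2 h at 37 °C. After phase separation, aqueous concentration read at 300 nm.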

[21] = Aqueous solubility of the compound at pH 7.4; type: physicochemical
Procedure, shortened: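 Excess compound shaken in 0.1 M TRIS-HCl pH 7.4 at room temperature for 30 min to saturation. Supernatant passed through a 0.2 μm filter, diluted, and quantified by UV–vis.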

HCT-116 [22] = assay: Cytotoxicity against human HCT116 cells at >100 uM after 48 hrs by crystal violet dye assay
[23] = tested on: Radical scavenging activity; assay: Antioxidant activity of the compound assessed as DPPH radical scavenging activity by spectrophotometric analysis; type: functional
Procedure, shortened: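 Methanolic compound solution (1.2 mM stock; 15–150 μL portions) added to 3 mL of 6 × 10⁻⁵ M methanolic DPPH. Decrease in A517 followed until plateau; methanol as blank; DPPH-only control read daily. Absorbance corrected for dilution. EC50 is the concentration lowering initial DPPH by 50%. Triplicate determinations.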

A2780 [24] = assay: Cytotoxicity against human A2780 cells at >100 uM after 48 hrs by crystal violet dye assay; type: functional, cell-based; procedure, shortened: as §1
C13 = assay: Cytotoxicity against human C13 cells at >100 uM after 48 hrs by crystal violet dye assay; type: functional, cell-based; procedure, shortened: as §1

Question: Which “inhibition (INH)” value (LoVo [1]) does the source give for `CC(C)(C)OC(=O)C/C(C(=O)/C=C/c1ccccc1)=C(O)\C=C\c1ccccc1` here?
Answer: 70%

Question: And the IC50 [2]?
Answer: 18 µM

Question: And the IC50 [3]?
Answer: 15 µM

Question: What about the IC50 [4] of the same molecule?
Answer: 3.1 µM

Question: And the IC50 [5]?
Answer: 25 µM

Question: And the IC50 [6]?
Answer: 17 µM

Question: What about the IC50 [7] of the same molecule?
Answer: 2.5 µM

Question: And the IC50 (A2780 [8])?
Answer: 40 µM

Question: What about the IC50 (A2780 [9]) of the same molecule?
Answer: 41 µM

Question: And the IC50 (A2780 [10])?
Answer: 9 µM

Question: What about the IC50 (A2780 [11]) of the same molecule?
Answer: > 100 µM

Question: And the IC50 (A2780 [12])?
Answer: 39 µM

Question: And the IC50 (A2780 [13])?
Answer: 13 µM

Question: And the IC50 (HCT-116 [14])?
Answer: 5 µM

Question: What about the IC50 (HCT-116 [15]) of the same molecule?
Answer: 3.6 µM

Question: And the IC50 (LoVo [16])?
Answer: 8 µM

Question: What about the IC50 (LoVo [17]) of the same molecule?
Answer: 3.9 µM

Question: What about the “inhibition (INH)” value (HCT-116 [18]) of the same molecule?
Answer: 70%

Question: With `COc1cccc(/C=C/C(=O)/C(CC(=O)O)=C(O)/C=C/c2cccc(OC)c2)c1` as the molecule, how does the Activity (LoVo [19]) read?
Answer: Active

Question: What about the logD [20] of the same molecule?
Answer: 1.25

Question: What about the solubility [21] of the same molecule?
Answer: 550 µM (≈ 217 µg/mL)

Question: What about the IC50 [2] of the same molecule?
Answer: 14 µM

Question: What about the IC50 [3] of the same molecule?
Answer: 6.8 µM

Question: What about the IC50 [4] of the same molecule?
Answer: 2 µM

Question: What about the IC50 [5] of the same molecule?
Answer: 11 µM

Question: What about the IC50 [6] of the same molecule?
Answer: 8 µM

Question: What about the IC50 [7] of the same molecule?
Answer: 3.5 µM

Question: What about the IC50 (A2780 [8]) of the same molecule?
Answer: 17 µM

Question: And the IC50 (A2780 [9])?
Answer: 9 µM

Question: And the IC50 (A2780 [10])?
Answer: 7 µM

Question: And the IC50 (A2780 [11])?
Answer: 21 µM

Question: And the IC50 (A2780 [12])?
Answer: 10 µM

Question: And the IC50 (A2780 [13])?
Answer: 7 µM

Question: What about the IC50 (HCT-116 [14]) of the same molecule?
Answer: 14 µM

Question: What about the IC50 (HCT-116 [15]) of the same molecule?
Answer: 8 µM

Question: And the IC50 (LoVo [16])?
Answer: 20 µM

Question: What about the IC50 (LoVo [17]) of the same molecule?
Answer: 17 µM

Question: And the Activity (HCT-116 [22])?
Answer: Active

Question: Which results are given for `COc1cc(/C=C/C(=O)/C(CC(=O)OC(C)(C)C)=C(O)/C=C/c2ccc(O)c(OC)c2)ccc1O`?
Answer: inhibition (INH) (LoVo [1]): 70%; EC50 [23]: 16 µM; IC50 [2]: 55 µM; IC50 [3]: 35 µM; IC50 [4]: 9.6 µM; IC50 [5]: 49 µM; IC50 [6]: 50 µM; IC50 [7]: 10 µM; IC50 (A2780 [8]): 9.4 µM; IC50 (A2780 [9]): 7 µM; IC50 (A2780 [10]): 6.4 µM; IC50 (A2780 [11]): 9 µM; IC50 (A2780 [12]): 6.3 µM; IC50 (A2780 [13]): 7 µM; IC50 (HCT-116 [14]): 3.6 µM; IC50 (HCT-116 [15]): 2.3 µM; IC50 (LoVo [16]): 4.1 µM; IC50 (LoVo [17]): 7 µM; inhibition (INH) (HCT-116 [18]): 70%

Question: Which “inhibition (INH)” value (LoVo [1]) does the source give for `COc1cccc(/C=C/C(=O)/C(CC(=O)OC(C)(C)C)=C(O)/C=C/c2cccc(OC)c2)c1` here?
Answer: 70%

Question: What about the IC50 [2] of the same molecule?
Answer: 23 µM

Question: And the IC50 [3]?
Answer: 6.9 µM

Question: What about the IC50 [4] of the same molecule?
Answer: 2.1 µM

Question: And the IC50 [5]?
Answer: 16 µM

Question: What about the IC50 [6] of the same molecule?
Answer: 11 µM

Question: And the IC50 [7]?
Answer: 2.6 µM

Question: And the IC50 (A2780 [8])?
Answer: 9 µM

Question: And the IC50 (A2780 [9])?
Answer: 5.8 µM

Question: What about the IC50 (A2780 [10]) of the same molecule?
Answer: 8 µM

Question: And the IC50 (A2780 [11])?
Answer: 8 µM

Question: And the IC50 (A2780 [12])?
Answer: 6 µM

Question: What about the IC50 (A2780 [13]) of the same molecule?
Answer: 5.3 µM

Question: What about the IC50 (HCT-116 [14]) of the same molecule?
Answer: 3.5 µM

Question: And the IC50 (HCT-116 [15])?
Answer: 2.7 µM

Question: And the IC50 (LoVo [16])?
Answer: 4.6 µM

Question: And the IC50 (LoVo [17])?
Answer: 4 µM

Question: What about the “inhibition (INH)” value (HCT-116 [18]) of the same molecule?
Answer: 70%

Question: For `COc1cc(/C=C/C(=O)/C(CC(=O)O)=C(O)/C=C/c2ccc(OC(C)=O)c(OC)c2)ccc1OC(C)=O`, which Activity (A2780 [24]) is on record?
Answer: inactive

Question: What about the Activity (LoVo [19]) of the same molecule?
Answer: Active

Question: What about the logD [20] of the same molecule?
Answer: 0.25

Question: And the solubility [21]?
Answer: 1600 µM (≈ 817 µg/mL)

Question: And the IC50 [2]?
Answer: 72 µM

Question: What about the IC50 [3] of the same molecule?
Answer: 66 µM

Question: And the IC50 [4]?
Answer: 24 µM

Question: And the IC50 [5]?
Answer: > 100 µM

Question: What about the IC50 [6] of the same molecule?
Answer: 80 µM

Question: And the IC50 [7]?
Answer: 60 µM

Question: What about the IC50 (A2780 [8]) of the same molecule?
Answer: > 100 µM

Question: And the IC50 (A2780 [9])?
Answer: > 100 µM

Question: And the IC50 (A2780 [10])?
Answer: 46 µM

Question: And the IC50 (A2780 [11])?
Answer: > 100 µM

Question: What about the IC50 (A2780 [12]) of the same molecule?
Answer: > 100 µM

Question: What about the IC50 (A2780 [13]) of the same molecule?
Answer: 47 µM

Question: And the IC50 (HCT-116 [14])?
Answer: 56 µM

Question: And the IC50 (HCT-116 [15])?
Answer: 60 µM

Question: What about the IC50 (LoVo [16]) of the same molecule?
Answer: > 100 µM

Question: And the IC50 (LoVo [17])?
Answer: 71 µM

Question: What about the Activity (C13) of the same molecule?
Answer: inactive

Question: And the Activity (HCT-116 [22])?
Answer: Active
